According to ChEMBL document CHEMBL4393665 (Eur J Med Chem, 2019):
pEC50, pIC50: −log10 of the molar value.

Columns and labels:
[1] = Half life in human plasma at 1 uM by LC-MS/MS analysis; type: ADME, cell-free
How it was run: (§1)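 Samples were incubated in phosphate buffer or human plasma and analysed by LC-MS/MS in product ion scan mode. Analyte concentration was monitored over incubation time. The slope of ln(concentration) versus time gave the first-order degradation rate constant k, and t1/2 was calculated from k. Ketoprofen ethyl ester served as a reference to confirm that the plasma batch was enzymatically active.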

[2] = biological target: T1, ATP-dependent translocase ABCB1 (Homo sapiens, UniProt P08183); experiment: Inhibition of P-gp in human K562/DOX cells assessed as drug level causing maximum increase in nuclear pirarubicin concentration incubated for 30 mins by spectroflurometry relative to control; type: cell-based; conditions: 0.5 h
T1 sequence (P08183 whole entry): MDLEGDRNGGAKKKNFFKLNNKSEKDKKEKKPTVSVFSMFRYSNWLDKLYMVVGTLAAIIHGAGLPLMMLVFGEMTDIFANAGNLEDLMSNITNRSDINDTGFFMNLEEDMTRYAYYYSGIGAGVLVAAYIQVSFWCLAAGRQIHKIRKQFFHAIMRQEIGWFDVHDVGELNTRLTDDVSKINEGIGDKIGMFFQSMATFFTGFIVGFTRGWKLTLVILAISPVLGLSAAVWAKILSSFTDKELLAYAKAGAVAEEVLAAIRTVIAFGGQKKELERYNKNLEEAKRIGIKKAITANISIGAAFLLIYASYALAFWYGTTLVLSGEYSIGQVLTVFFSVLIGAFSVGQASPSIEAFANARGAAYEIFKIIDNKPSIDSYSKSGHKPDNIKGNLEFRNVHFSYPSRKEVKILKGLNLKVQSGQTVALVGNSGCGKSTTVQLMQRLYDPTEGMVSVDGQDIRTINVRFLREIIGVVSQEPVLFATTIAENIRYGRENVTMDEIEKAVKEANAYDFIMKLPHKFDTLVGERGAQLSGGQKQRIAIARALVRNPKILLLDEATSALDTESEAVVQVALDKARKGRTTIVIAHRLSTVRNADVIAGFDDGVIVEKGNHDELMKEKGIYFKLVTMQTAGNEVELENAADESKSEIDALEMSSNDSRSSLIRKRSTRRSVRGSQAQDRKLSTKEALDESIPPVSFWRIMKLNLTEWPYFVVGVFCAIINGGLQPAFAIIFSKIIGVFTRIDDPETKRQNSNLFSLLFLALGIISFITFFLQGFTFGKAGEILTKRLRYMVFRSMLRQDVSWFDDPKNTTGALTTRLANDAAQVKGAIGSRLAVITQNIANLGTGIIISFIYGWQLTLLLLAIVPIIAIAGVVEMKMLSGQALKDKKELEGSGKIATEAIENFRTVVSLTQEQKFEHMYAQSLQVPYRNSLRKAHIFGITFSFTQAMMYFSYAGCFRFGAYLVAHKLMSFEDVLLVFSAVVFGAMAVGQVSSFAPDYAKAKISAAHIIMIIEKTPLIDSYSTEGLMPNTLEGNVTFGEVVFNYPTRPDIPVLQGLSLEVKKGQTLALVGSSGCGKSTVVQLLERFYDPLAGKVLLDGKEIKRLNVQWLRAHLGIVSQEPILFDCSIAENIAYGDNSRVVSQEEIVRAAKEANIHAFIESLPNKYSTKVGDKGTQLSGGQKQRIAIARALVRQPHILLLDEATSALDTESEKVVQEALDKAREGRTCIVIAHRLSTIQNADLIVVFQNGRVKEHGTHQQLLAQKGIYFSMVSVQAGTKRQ
How it was run: (§2)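 Pirarubicin uptake into nuclei was measured in P-gp-overexpressing, doxorubicin-resistant K562/DOX cells. [I]0.5 is the modulator concentration giving a half-maximal increase (α = 0.5) in nuclear pirarubicin concentration. αmax is the maximum increase obtainable in resistant cells. Mean ± SE of three independent experiments.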

[3] = biological target: T1, ATP-dependent translocase ABCB1; experiment: Inhibition of P-gp in human K562/DOX cells assessed as drug level causing 50% increase in nuclear pirarubicin concentration incubated for 30 mins by spectroflurometry; type: cell-based; conditions: read-out: I0.5; how it was run: as §2
[4] = Half life in PBS at 1 uM by LC-MS/MS analysis; type: physicochemical; how it was run: as §1
[5] = biological target: T1, ATP-dependent translocase ABCB1; experiment: Inhibition of P-glycoprotein (unknown origin) in MDCK-MDR1 assessed as inhibtion of calcein-AM transport incubated for 30 mins by fluorescence assay; type: cell-based
[6] = biological target: T1, ATP-dependent translocase ABCB1; experiment: Inhibition of P-glycoprotein (unknown origin) in MDCK-MDR1 assessed as reduction of ATP consumption pre-incubated for 2 hrs followed by substrate addition shaken for 5 mins by luminescence assay; type: cell-based; conditions: mdck-mdr1, 5 min
[7] = biological target: T1, ATP-dependent translocase ABCB1; experiment: Inhibition of P-glycoprotein-mediated Rhodamine-123 efflux in human K562 cells assessed as Rhodamine-123 accumulation at 1 uM preincubated for 15 mins followed by Rhodamine-123 addition measured after 30 mins by flow cytometry; type: cell-based; conditions: k562, 0.5 h
[8] = biological target: T2, Broad substrate specificity ATP-binding cassette transporter ABCG2 (Homo sapiens, UniProt Q9UNQ0); experiment: Inhibition of BCRP (unknown origin) in MDCK-BCRP assessed as inhibtion of hoechst 33342 transport incubated for 30 mins by fluorescence assay
T2 sequence (Q9UNQ0 whole entry): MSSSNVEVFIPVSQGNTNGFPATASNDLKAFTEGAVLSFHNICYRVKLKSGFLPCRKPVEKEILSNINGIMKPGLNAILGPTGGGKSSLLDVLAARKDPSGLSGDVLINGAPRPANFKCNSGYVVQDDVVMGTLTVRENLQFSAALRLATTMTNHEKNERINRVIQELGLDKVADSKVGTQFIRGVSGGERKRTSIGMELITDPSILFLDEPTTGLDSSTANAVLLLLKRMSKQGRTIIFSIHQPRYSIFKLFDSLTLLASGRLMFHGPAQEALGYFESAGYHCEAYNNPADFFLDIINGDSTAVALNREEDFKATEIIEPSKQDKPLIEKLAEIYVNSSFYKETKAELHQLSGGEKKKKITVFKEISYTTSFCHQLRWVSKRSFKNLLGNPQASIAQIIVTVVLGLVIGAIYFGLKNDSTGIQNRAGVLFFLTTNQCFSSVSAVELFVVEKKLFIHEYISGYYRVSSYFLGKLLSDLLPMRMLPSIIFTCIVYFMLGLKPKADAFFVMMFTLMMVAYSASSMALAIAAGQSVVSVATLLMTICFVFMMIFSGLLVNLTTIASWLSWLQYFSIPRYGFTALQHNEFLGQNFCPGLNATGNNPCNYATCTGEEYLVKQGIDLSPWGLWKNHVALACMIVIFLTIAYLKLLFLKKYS

[9] = biological target: T1, ATP-dependent translocase ABCB1; experiment: Inhibition of P-glycoprotein-mediated Rhodamine-123 efflux in human K562/DOX cells assessed as […] at 1 uM […] by flow cytometry relative to control; type: cell-based; parameters: scale not given: the % may be the effect or the level left; conditions: 0.5 h
How it was run: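 K562/DOX cells were loaded with 5 µM rhodamine-123 for 30 min. They were then washed and held 10 min in rhodamine-free medium, with or without modulator at 1.0 µM. Verapamil at 3.0 µM was the reference. Flow cytometry median fluorescence after efflux was divided by that after uptake and expressed as a percentage. Mean ± SE of three independent experiments.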

[10] = Drug degradation in human plasma at 1 uM measured upto 120 mins by LC-MS/MS analysis; type: ADME, cell-free; conditions: 2 h; how it was run: as §1

Structure (SMILES) | half-life at 1 µM [1] | Alpha max [2] | pIC50 [3] | half-life at 1 µM [4] | pEC50 [5] | inhibition (INH) [6] | inhibition (INH) [7] | pEC50 [8] | Activity [9] | Stability [10]
CCOC(=O)C(C)c1cccc(C(=O)c2ccccc2)c1 (stereo not given) | 107 min |  |  |  |  |  |  |  |  | 
COc1cc(/C=C/C(=O)OCCCCCCN(C)CCOC(=O)c2cc(OC)c(OC)c(OC)c2)cc(OC)c1OC | > 240 min | 0.77 | 6.72 | > 240 min |  |  |  |  |  | 
COc1cc(/C=C/C(=O)OCCCCCCCN(C)CCOC(=O)c2c3ccccc3cc3ccccc23)cc(OC)c1OC | > 240 min | 0.98 | 7.70 | > 240 min |  |  |  |  |  | 
COc1cc(/C=C/C(=O)OCCN(C)CCCCCCCOC(=O)c2c3ccccc3cc3ccccc23)cc(OC)c1OC | > 240 min | 0.88 | 6.77 | > 240 min |  |  |  |  |  | 
COc1cc(/C=C/C(=O)OCCCCCN(C)CCCCOC(=O)c2c3ccccc3cc3ccccc23)cc(OC)c1OC | > 240 min | 0.99 | 7.52 | > 240 min |  |  |  |  |  | 
COc1cc(/C=C/C(=O)OCCCCCCCCN(C)CCOC(=O)c2c3ccccc3cc3ccccc23)cc(OC)c1OC | > 240 min | 0.99 | 7.30 | > 240 min | 6.47 | Not Active | Not Active | 5.27 |  | 
COc1cc(/C=C/C(=O)OCCCCCCN(C)CCCOC(=O)c2c3ccccc3cc3ccccc23)cc(OC)c1OC | > 240 min | 0.99 | 7.52 | > 240 min |  |  |  |  |  | 
COc1cc(/C=C/C(=O)OCCCCCCN(C)CCCCOC(=O)c2c3ccccc3cc3ccccc23)cc(OC)c1OC | > 240 min | 0.94 | 7.70 | > 240 min | 6.28 | Not Active | Not Active | 5.42 | 92.8% | 
COc1cc(/C=C/C(=O)OCCCCCCN(C)CCOC(=O)c2c3ccccc3cc3ccccc23)cc(OC)c1OC | > 240 min | 0.94 | 7.40 | > 240 min |  |  |  |  |  | 
COc1cc(/C=C/C(=O)OCCN(C)CCCCCCOC(=O)c2c3ccccc3cc3ccccc23)cc(OC)c1OC | > 240 min | 0.79 | 6.70 | > 240 min |  |  |  |  |  | 
COc1cc(/C=C/C(=O)OCCCN(C)CCCCCCOC(=O)c2c3ccccc3cc3ccccc23)cc(OC)c1OC | > 240 min | 0.92 | 7.40 | > 240 min |  |  |  |  |  | 
COc1cc(/C=C/C(=O)OCCCCN(C)CCCCCOC(=O)c2c3ccccc3cc3ccccc23)cc(OC)c1OC | > 240 min | 0.94 | 7.40 | > 240 min |  |  |  |  |  | 
COc1cc(/C=C/C(=O)OCCCCN(C)CCCCCCOC(=O)c2c3ccccc3cc3ccccc23)cc(OC)c1OC | > 240 min | 0.95 | 8.00 | > 240 min | 6.07 | Active | Not Active | 5.48 | 64.6% | 
COc1cc(/C=C/C(=O)OCCCCCCCN(C)CCCOC(=O)c2c3ccccc3cc3ccccc23)cc(OC)c1OC | > 240 min | 0.93 | 8.00 | > 240 min | 6.64 | Not Active | Not Active | 5.41 |  | 
COc1cc(/C=C/C(=O)OCCN(C)CCCCCCCCOC(=O)c2c3ccccc3cc3ccccc23)cc(OC)c1OC | > 240 min | 0.96 | 7.40 | > 240 min | 6.04 | Not Active | Not Active | 5.29 |  | 

Other lines, results leading:

half-life at 1 µM [1] | Alpha max [2] | pIC50 [3] | half-life at 1 µM [4] | pEC50 [5] | inhibition (INH) [6] | inhibition (INH) [7] | pEC50 [8] | Activity [9] | Stability [10] | Structure (SMILES)
> 240 min |  |  | > 240 min |  |  |  |  |  |  | COc1cc(/C=C/C(=O)OCCCCCN(C)CCCCCOC(=O)c2cc(OC)c(OC)c(OC)c2)cc(OC)c1OC
> 240 min | 0.93 | 7.70 | > 240 min | 6.52 | Not Active | Not Active | 5.42 |  |  | COc1cc(/C=C/C(=O)OCCCCCCCCN(C)CCOC(=O)c2cc(OC)c(OC)c(OC)c2)cc(OC)c1OC
> 240 min | 0.99 | 7.40 | > 240 min |  |  |  |  |  |  | COc1cc(/C=C/C(=O)OCCCCCCCN(C)CCOC(=O)c2cc(OC)c(OC)c(OC)c2)cc(OC)c1OC
41 min |  |  | > 240 min |  |  |  |  |  | Unstable | COc1cc(/C=C/C(=O)OCCCN(C)CCCCCOC(=O)c2cc(OC)c(OC)c(OC)c2)cc(OC)c1OC
> 240 min | 0.91 | 6.34 | > 240 min |  |  |  |  |  |  | COc1cc(/C=C/C(=O)OCCN(C)CCCCCCOC(=O)c2cc(OC)c(OC)c(OC)c2)cc(OC)c1OC
> 240 min | 0.99 | 6.57 | > 240 min |  |  |  |  |  | Stable | COc1cc(/C=C/C(=O)OCCCCN(C)CCCCCOC(=O)c2cc(OC)c(OC)c(OC)c2)cc(OC)c1OC
> 240 min | 0.9 | 6.62 | > 240 min |  |  |  |  |  |  | COc1cc(/C=C/C(=O)OCCCCCCN(C)CCCOC(=O)c2cc(OC)c(OC)c(OC)c2)cc(OC)c1OC
> 240 min | 0.94 | 7.00 | > 240 min |  |  |  |  |  |  | COc1cc(/C=C/C(=O)OCCCCCN(C)CCCCOC(=O)c2cc(OC)c(OC)c(OC)c2)cc(OC)c1OC
> 240 min | 0.99 | 8.00 | > 240 min | 6.70 | Active | Not Active | 4.80 |  |  | COc1cc(/C=C/C(=O)OCCCCCCN(C)CCCCOC(=O)c2cc(OC)c(OC)c(OC)c2)cc(OC)c1OC
123 min | 0.99 | 7.15 | > 240 min |  |  |  |  |  | Unstable | COc1cc(/C=C/C(=O)OCCCCN(C)CCCCCCOC(=O)c2cc(OC)c(OC)c(OC)c2)cc(OC)c1OC
> 240 min | 0.91 | 7.40 | > 240 min | 6.66 | Not Active | Not Active | 5.35 |  |  | COc1cc(/C=C/C(=O)OCCN(C)CCCCCCCCOC(=O)c2cc(OC)c(OC)c(OC)c2)cc(OC)c1OC
45 min | 0.97 | 7.10 | > 240 min |  |  |  |  |  | Unstable | COc1cc(/C=C/C(=O)OCCCN(C)CCCCCCCOC(=O)c2cc(OC)c(OC)c(OC)c2)cc(OC)c1OC
39 min | 0.99 | 6.41 | > 240 min |  |  |  |  |  | Unstable | COc1cc(/C=C/C(=O)OCCCN(C)CCCCCCOC(=O)c2cc(OC)c(OC)c(OC)c2)cc(OC)c1OC
> 240 min | 0.79 | 7.15 | > 240 min |  |  |  |  |  |  | COc1cc(/C=C/C(=O)OCCN(C)CCCCCCCOC(=O)c2cc(OC)c(OC)c(OC)c2)cc(OC)c1OC
> 240 min |  |  | > 240 min |  |  |  |  |  |  | COc1cc(/C=C/C(=O)OCCCCCN(C)CCCOC(=O)c2cc(OC)c(OC)c(OC)c2)cc(OC)c1OC
